As a reminder, the inhibition in vivo is the percentage by which the read-out fell short of the control. Broadly, the IC50 is the concentration at which inhibition is half-maximal.

The source of these data is ChEMBL document CHEMBL3286385, “Novel 1-[4-(Aminosulfonyl)phenyl]-1H-1,2,4-triazole derivatives with remarkable selective COX-2 inhibition: design, synthesis, molecular docking, anti-inflammatory and ulcerogenicity studies” (Eur J Med Chem, 2014).

The test system of series [1] is Rattus norvegicus. Put plainly: Antiinflammatory activity against albino rat assessed as inhibition of carrageenan-induced paw edema at 0.28 mmol/kg, po administered 30 mins prior to carrageenan challenge measured after 1 hr relative to control. In kind it is functional. In outline:
(§1)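 Adult male albino rats (120–140 g), in groups of four, were fasted 24 h with water allowed. Compounds were given orally as a suspension in 0.5% w/v CMC in water, and controls received CMC alone. After 30 min, 0.1 mL of 1% carrageenan in saline was injected subplantar into the right hind paw and saline into the left. Paw thickness was measured by caliper. % inhibition = [(VR−VL)control − (VR−VL)treated]/(VR−VL)control; one-way ANOVA.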

Series [2] concerns Rattus norvegicus. Put plainly: Antiinflammatory activity against albino rat assessed as inhibition of carrageenan-induced paw edema at 0.28 mmol/kg, po administered 30 mins prior to carrageenan challenge measured after 2 hrs relative to control. It counts as functional. In outline: as §1
In general terms: Carrageenan injected into the paw causes an acute inflammation.

For series [3], the system named is Rattus norvegicus. Nature of the series: Antiinflammatory activity against albino rat assessed as inhibition of carrageenan-induced paw edema at 0.28 mmol/kg, po administered 30 mins prior to carrageenan challenge measured after 3 hrs relative to control. In kind it is functional. In outline: as §1
Series [4] has as its system Rattus norvegicus. Nature of the series: Antiinflammatory activity against albino rat assessed as inhibition of carrageenan-induced paw edema at 0.28 mmol/kg, po administered 30 mins prior to carrageenan challenge measured after 4 hrs relative to control. It counts as functional. In outline: as §1
For series [5], the system named is Rattus norvegicus. Nature of the series: Antiinflammatory activity against albino rat assessed as inhibition of carrageenan-induced paw edema at 0.28 mmol/kg, po administered 30 mins prior to carrageenan challenge measured after 5 hrs relative to control. It counts as functional. In outline:
as §1

For series [6], the system named is Rattus norvegicus. Nature of the series: Antiinflammatory activity against albino rat assessed as inhibition of carrageenan-induced paw edema at 0.28 mmol/kg, po administered 30 mins prior to carrageenan challenge measured after 3 hrs relative to indomethacin. In kind it is functional. Details: scale not given: the % may be the effect or the level left.
In series [7] the test system is Rattus norvegicus. Nature of the series: Gastric toxicity in rat assessed as ulcer index at 0.28 mmol/kg, po. It counts as organism-based. As to conditions: in vivo.
In series [8] the test system is Rattus norvegicus. Put plainly: Antiinflammatory activity against albino rat assessed as inhibition of carrageenan-induced paw edema at 0.28 mmol/kg, po administered 30 mins prior to carrageenan challenge measured after 3 hrs relative to celecoxib. Details: scale not given: the % may be the effect or the level left. In kind it is functional.
Series [9] addresses T1, Prostaglandin G/H synthase 1 (Ovis aries, UniProt P05979).
T1 sequence (P05979 whole entry): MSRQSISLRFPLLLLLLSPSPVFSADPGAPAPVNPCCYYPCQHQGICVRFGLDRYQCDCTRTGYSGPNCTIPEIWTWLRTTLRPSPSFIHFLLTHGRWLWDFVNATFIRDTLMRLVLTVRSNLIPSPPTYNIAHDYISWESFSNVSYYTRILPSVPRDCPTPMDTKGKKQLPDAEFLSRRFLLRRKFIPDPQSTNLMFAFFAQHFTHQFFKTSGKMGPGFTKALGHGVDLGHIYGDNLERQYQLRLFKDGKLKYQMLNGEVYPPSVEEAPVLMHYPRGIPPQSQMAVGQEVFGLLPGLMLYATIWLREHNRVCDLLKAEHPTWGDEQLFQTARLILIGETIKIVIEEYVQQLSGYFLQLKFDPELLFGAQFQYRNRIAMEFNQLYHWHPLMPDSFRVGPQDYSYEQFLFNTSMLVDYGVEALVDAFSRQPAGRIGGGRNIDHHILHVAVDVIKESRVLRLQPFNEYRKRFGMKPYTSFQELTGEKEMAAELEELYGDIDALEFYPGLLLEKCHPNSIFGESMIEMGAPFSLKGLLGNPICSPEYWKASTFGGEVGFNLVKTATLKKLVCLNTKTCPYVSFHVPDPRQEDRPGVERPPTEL
Nature of the series: Inhibition of ovine COX1 using ADHP as substrate after 20 mins by fluorescence assay. The method, boiled down:
(§2)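 Ovine COX-1 or human recombinant COX-2 was preincubated 20 min at room temperature with a range of compound concentrations in 100 mM Tris-HCl pH 8.0, heme and ADHP. Arachidonic acid was then added for 2 min at room temperature, and resorufin fluorescence was read. IC50 came from the dose-response curve (triplicate determinations). Selectivity index = COX-1 IC50/COX-2 IC50.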

Series [10] deals with T2, Prostaglandin G/H synthase 2 (Homo sapiens, UniProt P35354).
T2 sequence (P35354 whole entry): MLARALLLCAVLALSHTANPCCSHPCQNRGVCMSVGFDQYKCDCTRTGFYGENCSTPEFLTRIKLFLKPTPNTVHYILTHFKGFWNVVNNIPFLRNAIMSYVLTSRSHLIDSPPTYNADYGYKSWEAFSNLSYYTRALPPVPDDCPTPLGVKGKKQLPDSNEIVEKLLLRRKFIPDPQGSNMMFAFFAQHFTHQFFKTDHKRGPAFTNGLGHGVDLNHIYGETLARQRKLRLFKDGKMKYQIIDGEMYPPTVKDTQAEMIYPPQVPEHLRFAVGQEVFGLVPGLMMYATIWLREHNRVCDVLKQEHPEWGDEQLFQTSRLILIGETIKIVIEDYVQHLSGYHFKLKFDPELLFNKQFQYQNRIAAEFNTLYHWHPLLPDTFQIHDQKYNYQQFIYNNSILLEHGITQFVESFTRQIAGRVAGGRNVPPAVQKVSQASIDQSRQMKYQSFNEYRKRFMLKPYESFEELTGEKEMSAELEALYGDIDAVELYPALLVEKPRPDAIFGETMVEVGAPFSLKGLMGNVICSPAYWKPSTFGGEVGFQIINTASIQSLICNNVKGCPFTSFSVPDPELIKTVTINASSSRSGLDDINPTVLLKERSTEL
Put plainly: Inhibition of human recombinant COX2 using ADHP as substrate after 20 mins by fluorescence assay. The method, boiled down:
as §2

Series [11] in a line: Selectivity index, ratio of IC50 for ovine COX1 to IC50 for human recombinant COX2. In outline: as §2

In the case of `COc1ccc2c(c1)c(CC(=O)O)c(C)n2C(=O)c1ccc(Cl)cc1` [INDOMETHACIN], the inhibition in vivo at 280 µmol/kg in series [1] came out at 54%; in series [2], 66%; in [3], 79%; in series [4], 81%; in series [5] it was 84%. For the same molecule, the Activity in series [6] worked out at 100%. For the same molecule, the UI in series [7] is reported as 39.

Take `COc1ccc(NC(=O)c2nc(-c3ccccc3)n(-c3ccc(S(N)(=O)=O)cc3)n2)cc1`: the inhibition in vivo at 280 µmol/kg in [1] turned out to be 53%; in [2], 57%; in series [3], 78%; in series [4], 73%; in series [5], 55%. The Activity in [6] amounted to 99%; in series [8], 113%. Further, the UI in series [7] was found to be 2.3. Besides, the IC50 in series [9] is above 1000 µM; in series [10], 0.89 µM. Further, in [11], the Ratio IC50 is above 1120.

For `COC(=O)c1nc(-c2ccccc2)n(-c2ccc(S(N)(=O)=O)cc2)n1`, the inhibition in vivo at 280 µmol/kg worked out at 38% in series [1]; 48% in series [2]; 69% in [3]; 61% in [4]; 46% in [5]. In addition, the Activity in series [6] was 87%; in series [8], 100%. Besides, in series [7], the UI is given as 3.

For the molecule `COc1ccc(NC(=O)c2nc(-c3ccccc3)n(-c3ccc(S(N)(=O)=O)cc3)n2)cc1OC`, the inhibition in vivo at 280 µmol/kg is 22% in [1]; 52% in [2]; 72% in series [3]; 63% in series [4]; 60% in series [5]. The Activity in [6] was 91%; in series [8], 104%. The UI in series [7] is 0. For the same molecule, the half-maximal inhibitory concentration (IC50) in series [9] was 346 µM; in [10], 1.3 µM. For the same molecule, in [11], the Ratio IC50 came to 266.

Regarding `Cc1ccc(NC(=O)c2nc(-c3ccccc3)n(-c3ccc(S(N)(=O)=O)cc3)n2)cc1`, the inhibition in vivo at 280 µmol/kg in [1] came out at 40%; in series [2] it was 47%; in [3] it was 76%; in series [4], 71%; in series [5] it was 65%. Further, the Activity in series [6] amounted to 96%; in series [8] it was 110%. In series [7], the UI is 1. The IC50 in series [9] is 516 µM; in series [10], 1.9 µM. For the same molecule, the Ratio IC50 in series [11] came out at 271.

As to `NS(=O)(=O)c1ccc(-n2nc(C(=O)Nc3nc4ccccc4s3)nc2-c2ccccc2)cc1`, the inhibition in vivo at 280 µmol/kg amounted to 20% in series [1]; 32% in [2]; 54% in [3]; 44% in series [4]; 38% in series [5]. For the same molecule, the Activity is 68% in [6] and 78% in series [8]. Also, the UI in series [7] is 1. In addition, the results for the IC50 in [9] and in series [10] were 798 µM and 0.38 µM, respectively. For the same molecule, the Ratio IC50 in series [11] was determined as 2100.

Turning to `CC(C)NC(=O)c1nc(-c2ccccc2)n(-c2ccc(S(N)(=O)=O)cc2)n1`, the inhibition in vivo at 280 µmol/kg in series [1] was 21%; in series [2], 43%; in series [3], 55%; in series [4] it was 44%; in [5] it was 43%. Besides, the Activity turned out to be 70% in [6] and 80% in series [8]. Further, the UI in series [7] turned out to be 0. In addition, the figures for the IC50 in series [9] and in series [10] were above 1000 µM and 16 µM, respectively. The Ratio IC50 in series [11] is above 62.5.

Consider `NS(=O)(=O)c1ccc(-n2nc(C(=O)Nc3ccc(Cl)cc3)nc2-c2ccccc2)cc1`, for which the inhibition in vivo at 280 µmol/kg in series [1] was determined as 36%; in [2], 62%; in series [3], 67%; in [4], 53%; in series [5], 44%. Further, the results for the Activity in [6] and in series [8] were 85% and 97%, respectively. The UI in series [7] came out at 0.5. Further, the IC50 in series [9] was above 1000 µM; in [10], 0.47 µM. Further, in series [11], the Ratio IC50 was above 2130.

Regarding `Cc1ccc(-c2cc(C(F)(F)F)nn2-c2ccc(S(N)(=O)=O)cc2)cc1` [CELECOXIB], the inhibition in vivo at 280 µmol/kg in series [1] amounted to 44%; in [2], 50%; in [3], 69%; in [4] it was 59%; in [5] it was 52%. Further, in [8], the Activity was determined as 100%. In addition, the UI in series [7] is recorded as 0.5.

Take `NNC(=O)c1nc(-c2ccccc2)n(-c2ccc(S(N)(=O)=O)cc2)n1`: the inhibition in vivo at 280 µmol/kg is 32% in [1]; 53% in series [2]; 60% in series [3]; 45% in series [4]; 32% in [5]. The Activity in [6] amounted to 76%; in series [8], 87%. Also, the UI in series [7] amounted to 3.

For the molecule `NS(=O)(=O)c1ccc(-n2nc(C(=O)NC3CCCCC3)nc2-c2ccccc2)cc1`, the inhibition in vivo at 280 µmol/kg in series [1] turned out to be 20%; in series [2] it was 43%; in series [3] it was 65%; in series [4], 53%; in series [5] it was 42%. For the same molecule, the figures for the Activity in [6] and in series [8] were 82% and 94%, respectively. Also, the UI in [7] was 0. Also, the IC50 in series [9] was above 1000 µM; in series [10] it was 0.66 µM. In addition, the Ratio IC50 in series [11] is above 1520.

Take `CC(=O)c1ccc(NC(=O)c2nc(-c3ccccc3)n(-c3ccc(S(N)(=O)=O)cc3)n2)cc1`: the inhibition in vivo at 280 µmol/kg amounted to 53% in [1]; 68% in [2]; 73% in series [3]; 64% in series [4]; 42% in series [5]. Besides, the Activity is 92% in [6] and 106% in series [8]. The UI in series [7] is given as 0.5.

On to `NC(=O)c1nc(-c2ccccc2)n(-c2ccc(S(N)(=O)=O)cc2)n1`, for which the inhibition in vivo at 280 µmol/kg stood at 43% in [1]; 48% in [2]; 52% in series [3]; 49% in series [4]; 42% in series [5]. For the same molecule, the Activity in [6] was 66%; in series [8] it was 75%. In addition, the UI in series [7] was found to be 2.
